Rows were chosen to be rich in hits. Some 3.5% of all compounds tested hit in one or more screens of this group.
MrgX1 antag – human MrgX1 receptor antagonism, primary screen | Q96LB2 | B-score at 10 µM | AID 588676 | hit rate 1.3% among 310,000 | MRGX1-HEK293 calcium flux, Fluo-4, BAM8-22 antagonism; stronger effect = lower value;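 active means calcium-response B-score plate-corrected more than 3 library SD below zero, starting fluorescence within 5 deviations, no agonist response on first addition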;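 further: peak minus trough fluorescence over baseline after final BAM8-22 challenge near maximal dose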
Target sequence (Q96LB2 whole entry, looked up): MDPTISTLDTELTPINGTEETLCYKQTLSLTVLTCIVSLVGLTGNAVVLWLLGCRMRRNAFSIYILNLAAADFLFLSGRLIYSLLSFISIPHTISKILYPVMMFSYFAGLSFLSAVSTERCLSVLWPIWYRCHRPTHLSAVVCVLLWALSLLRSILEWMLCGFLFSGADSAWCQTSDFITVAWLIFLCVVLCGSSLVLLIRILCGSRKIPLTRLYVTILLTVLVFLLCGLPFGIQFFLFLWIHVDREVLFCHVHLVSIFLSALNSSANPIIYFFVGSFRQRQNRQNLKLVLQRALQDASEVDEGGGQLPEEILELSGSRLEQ
RGS4 inh – inhibitors of human RGS4. HEK293 M3R/RGS4 inducible, Fluo-4 calcium flux; stronger effect = higher value; triggered by carbachol at its EC20. B-score at 10 µM. hit rate 0.45% among 310,000;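 active means B-score, a plate-corrected calcium signal, over three deviations above library mean, with baseline fluorescence within five deviations of library mean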;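 further: RGS4 expression induced by doxycycline in cells with stable M3 receptor; B-score is computed from the integrated fluorescence ratio over baseline after carbachol; higher B-score means a larger calcium signal and so more RGS4 inhibition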
Target sequence (P49798 whole entry, looked up): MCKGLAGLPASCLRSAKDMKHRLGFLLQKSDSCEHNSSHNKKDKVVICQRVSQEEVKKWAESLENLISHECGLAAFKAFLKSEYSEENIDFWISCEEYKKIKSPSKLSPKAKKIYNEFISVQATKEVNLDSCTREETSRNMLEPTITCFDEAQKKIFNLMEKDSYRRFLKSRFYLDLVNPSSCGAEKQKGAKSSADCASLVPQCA
RGS4 pot – RGS4 potentiation or activation; hit rate 0.92% among 310,000; B-score at 10 µM; HEK293 M3R/inducible RGS4, carbachol calcium flux Fluo4; stronger effect = lower value;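 active means B-score of the integrated calcium signal more than 4 SD below the library mean, with starting fluorescence not abnormally high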;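 further: negative B-score means reduced calcium response which marks RGS4 activation or potentiation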
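test system = HEK293 cells with stable M3R and inducible RGS4 | schedule = recording 10 s baseline at 1 Hz, 100 s post-agonist | technique = Fluo4-AM (2 µM) calcium-flux fluorescence, kinetic read | measure = Agonist-evoked peak-minus-minimum fluorescence over baseline, integrated ratio, B score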
MrgX1 allo act – human MrgX1 positive allosteric modulation, primary screen; AID 588675; Q96LB2; MrgX1-HEK293, Fluo-4 calcium flux, FDSS; stronger effect = higher value; B-score at 10 µM; hit rate 0.63% among 310,000;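 active means plate-corrected calcium response at least 3 library SD above typical, normal starting fluorescence, not activating the receptor alone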;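 further: compound read alongside a low EC10 to EC30 dose of BAM8-22 agonist; peak minus trough fluorescence over baseline measured at the second addition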
MrgX1 ag – human MrgX1 receptor agonism, primary screen; Q96LB2; hit rate 0.44% among 310,000; AID 588627; MrgX1-HEK293 cells, Fluo-4 calcium fluorescence, agonist mode; stronger effect = higher value; B-score at 10 µM;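 active means calcium response B-score plate-corrected fluorescence ratio at least 3 library SD, with starting fluorescence B-score inside 5 SD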
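Assay system: MrgX1-expressing HEK293 cells / Amount: fifteen thousand cells per well / Doses: test compound in the initial addition of three / Timing: cells plated overnight, dye loaded 0.5 h 37 °C, 0.5 h room temperature / Technique: kinetic calcium dye fluorescence, Fluo-4 NW / Control set: positive and negative controls per plate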
Active calls of the source: *; i = inactive; / = no result given.

SMILES | MrgX1 antag | RGS4 inh | RGS4 pot | MrgX1 allo act | MrgX1 ag
Cc1cc(/C=C\c2ccc3cc(N(C)C)ccc3[n+]2C)c(C)n1-c1ccccc1 | -9.7* | / | / | i | i
COCCN1C(=O)N[C@@H](c2cccc(C(F)(F)F)c2)[C@H](C(=O)OC)[C@H]1C | i | i | i | i | i
Cc1nc(Cl)c(C#N)cc1-c1ccccc1 | i | i | i | i | i
CC(C)c1nc(SCC(=O)N2CC(=O)Nc3ccccc32)c2ccccc2n1 | i | i | i | i | i
Fc1ccc(CNc2nc(-c3cccnc3)nc3ccccc23)cc1 | i | i | -7.1* | i | 35*
C=CCN1C(=O)/C(=C\C=C2\N(C)c3ccccc3C2(C)C)SC1=S | i | i | i | i | 31*
CCOC(=O)C1=C(COC(=O)/C=C/c2cccc(OC)c2)NC(=O)NC1C (centres undefined) | i | i | -7* | i | i
O=[N+]([O-])c1cccnc1S(=O)(=O)c1ccccc1 | i | i | i | i | i
CN(C)c1ccc(C=C2C(=O)OC(C)(C(C)(C)C)OC2=O)cc1 (centres undefined) | i | i | i | i | i
Cc1cccc2sc(NC(=O)C3CCN(S(=O)(=O)c4cc([N+](=O)[O-])ccc4Cl)CC3)nc12 | -6.8* | i | i | i | i
COc1ccc(S(=O)(=O)N2CCCCCC2)cc1C(=O)N(C)CC(=O)Nc1cc(C)ccc1C | i | i | i | i | i
Cn1c(CN2CCN(C(=O)c3ccc(F)cc3)CC2)nc2cc([N+](=O)[O-])ccc21 | i | i | i | i | i
Cc1cc(C)c2nc(N3CCC(C(=O)NCCCN4CCCC4=O)CC3)sc2c1 | i | i | i | i | i
N/C(=N\OC(=O)c1ccc(Cl)c(Cl)c1)c1cccnc1 | i | i | i | i | i
COc1cccc(NC(=O)c2ccc(N3C(=O)C4CCC(C)CC4C3=O)cc2)c1 (centres undefined) | i | i | i | i | i
Cc1ccc(C(=O)Nc2c(N)nc(SCC(=O)Nc3cc(C)on3)[nH]c2=O)cc1 | -6.4* | i | i | i | i
NC1=NC(=O)/C(=C/c2ccc(-c3ccc(S(N)(=O)=O)cc3)o2)S1 | -4.7* | i | i | i | i
O=C(O)CCCCCN1C(=O)C2CCCCC2C1=O (centres undefined) | i | i | i | i | i
COCCN=c1scc(-c2cccs2)n1/N=C/c1ccc(O)c(O)c1O | i | i | i | 16* | i
CN(C)S(=O)(=O)c1cccc(NC(=O)c2cc(=O)[nH]c3ccccc23)c1 | i | i | i | i | i
CC(C)N(CCCNC(=O)c1ccc(CS(=O)(=O)c2c(Cl)cccc2Cl)o1)Cc1ccccc1 | i | i | -8.6* | i | i
Cc1c(Cl)c([N+](=O)[O-])nn1Cc1ccc(C(=O)Nc2ccc(Cl)cn2)o1 | -6.9* | i | i | i | i
CC(C)(C)NC(=O)C(=O)NNC(=O)c1cccc(F)c1 | i | i | i | i | i
c1cc2c3c(cccc3c1)NC1(CCC3(CC1)Nc1cccc4cccc(c14)N3)N2 | i | i | -8.2* | 7* | i
COc1cccc(N2CCN(c3ncnc4c3cnn4-c3ccc(C)cc3C)CC2)c1 | i | i | -7* | i | i
SMILES | MrgX1 antag | RGS4 inh | RGS4 pot | MrgX1 allo act | MrgX1 ag
O=C(CN(C(=O)c1csnn1)c1ccccc1F)NCc1ccc2c(c1)OCO2 | i | i | i | i | i
O=C(CCC1CCCC1)NCc1cccs1 | i | i | i | i | i
CC(C)(C)C(=O)NC(=S)NNC(=O)C(c1ccccc1)c1ccccc1 | i | i | -7.4* | i | 156*
COc1ccccc1N1CCN(/N=C/c2ccccc2C(=O)O)CC1 | i | i | i | i | i
Cc1nn(C)c(Oc2cccc(C(F)(F)F)c2)c1C=O | -5.9* | i | i | i | i
O=C(NCc1ccccc1)c1nnc(CS(=O)(=O)c2ccccc2)o1 | i | i | i | i | i
Cc1ccc(S(=O)(=O)N2CCC(NC(=O)c3ccccc3)CC2)cc1 | i | i | i | i | i
CC(C)c1ccc(NS(=O)(=O)c2ccc(N3C(=O)CCC3=O)cc2)cc1 | i | i | i | i | i
CC(C)C(NS(=O)(=O)c1ccccc1)C(=O)N1CCCC1 (centres undefined) | i | i | i | i | i
CC1CCCC(C)N1/N=C/c1ccc(C#N)cc1 (centres undefined) | i | i | i | 8.4* | i
CCC1CCCCN1S(=O)(=O)c1ccc([N+](=O)[O-])cc1 (centres undefined) | i | i | -7.4* | i | i
O=C(CN1CCCC1)N1CCCc2ccccc21 | i | i | i | i | i
CN1CCN(C2=Nc3cc(F)ccc3Cc3ccccc32)CC1 | i | i | i | i | i
COc1cc(OC)c(OC)cc1/C=C/C(=O)c1ccc(NS(=O)(=O)c2ccc(C)cc2)cc1 | -4.8* | i | i | i | i
COc1c(O)ccc(C2NC(=O)NC(C)=C2C(=O)Nc2ccccc2C)c1[N+](=O)[O-] (centres undefined) | i | i | i | i | i
CCCCOc1ccc(C2OC34CCCCC3C(C#N)(C#N)C2(C#N)C(=N)O4)cc1 (centres undefined) | i | i | i | i | i
CC1CCCN(CCOCCOc2ccc(Br)cc2Cl)C1 (centres undefined) | i | i | -7.5* | i | i
COc1ccc(-n2c(NC(=O)c3ccco3)c(C#N)c3nc4ccccc4nc32)cc1 | i | i | i | 7.1* | i
CCC1(O)CC(C(=O)OC)=NN1C(=O)c1ccccc1 (centres undefined) | i | i | i | i | i
CCc1ccc2c(CN3CCc4ccccc43)cc(=O)oc2c1 | i | i | i | i | 38*
COc1ccc(/C=C/C(=O)OCC(=O)Nc2ccc(Cl)c(S(=O)(=O)N(C)C)c2)cc1OC | i | i | -9.4* | i | i
N#CC1=C(N)SC(N)=C(C#N)C1CCC1CCCCC1 | -8.8* | i | i | i | i
CN(C)S(=O)(=O)N(CC(=O)Nc1ccc2ccccc2c1)c1ccccc1 | i | i | i | i | i

Screening data deposited in PubChem by Johns Hopkins Ion Channel Center.
